Screening data from PubChem.
FGF22 binding = FGF22 (human) thermal shift binding | recombinant FGF22 thermal shift, SYPRO orange fluorescence; percent of sucrose octasulfate shift, DMSO zero | activity (Tm shift, normalised), % at 9.99 µM | actives 1.5% (n = 340,000);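 active = mean Tm shift, scaled 0 neutral to 100 positive control, at about 1.3% or above, every replicate too, limit read from the data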
Target sequence (Q9HCT0 whole entry, looked up): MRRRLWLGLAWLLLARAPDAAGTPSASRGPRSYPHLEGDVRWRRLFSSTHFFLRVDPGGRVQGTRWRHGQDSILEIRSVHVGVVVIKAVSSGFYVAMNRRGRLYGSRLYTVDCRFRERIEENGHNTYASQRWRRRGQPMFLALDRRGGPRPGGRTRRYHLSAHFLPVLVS
EBNA-1 inhibitor = blocks EBNA-1 binding to DNA; AID 1950; EBNA-1 DNA binding, fluorescence polarization; actives 0.34% (n = 300,000); inhibition, % at 14.8 µM; in the data active = inhibition above about 28%
NS3 helicase inh = blocks Hepatitis C virus NS3 helicase unwinding; inhibition, % at 10.9 µM; AID 1800; actives 0.56% (n = 290,000); NS3 helicase DNA unwinding, Cy5 molecular beacon fluorescence;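 active = inhibition above the mean of all tested compounds plus 3 SD, set per campaign, cut at about 35% in these data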;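 also: 0% = DMSO wells and 100% = thioflavine S control wells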
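Test system: hepatitis C virus NS3 helicase domain fragment enzyme. Also added: annealed dual-labelled DNA beacon duplex, ATP-started. Timing: 60 min unwinding reaction at 25 °C after ATP addition. Technique: Cy5 fluorescence. Measure: % inhibition of unwinding.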
ZTA DNA inh = counter-screen for EBNA-1 inhibitors: inhibitors of Epstein-Barr virus ZTA; P03206; ZTA-DNA binding, fluorescence polarization; inhibition, % at 11 µM; actives 0.15% (n = 320,000); in the data active = inhibition above about 33%
Target sequence (P03206 whole entry, looked up): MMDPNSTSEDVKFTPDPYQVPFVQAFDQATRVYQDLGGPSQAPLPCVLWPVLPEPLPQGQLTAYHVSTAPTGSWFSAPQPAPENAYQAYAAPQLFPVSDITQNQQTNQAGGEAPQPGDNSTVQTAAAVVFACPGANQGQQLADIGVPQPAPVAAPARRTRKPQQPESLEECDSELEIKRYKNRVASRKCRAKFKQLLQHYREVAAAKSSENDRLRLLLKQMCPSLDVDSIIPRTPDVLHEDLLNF
DNA FID counter-1 = displaces DNA intercalator in HCV helicase counter-screen; DNA fluorescent intercalator displacement, fluorescence; inhibition, % at 7.9 µM; actives 0.17% (n = 290,000); AID 1845;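 also: 0% = vehicle and 100% = reference compound; higher means more ethidium bromide displaced from hairpin DNA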
GRIN3A LBD mod = NR3A (human) ligand-binding domain modulation; NR3A LBD differential scanning fluorimetry, Tm shift; 0% = protein alone, 100% = glycine-bound protein; Tm shift relative to glycine control, % at 25 µM; actives 2.5% (n = 340,000);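 active = melting temperature shift of at least 10% of the positive control shift, at one fixed dose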
NS3 hel confirm = confirmation of Hepatitis C virus NS3 helicase inhibitors | shares compounds with NS3 helicase inh | NS3 helicase DNA unwinding, Cy5 molecular beacon fluorescence | inhibition, % at 10.9 µM | actives 31% (n = 1,600) | AID 1943;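 active = inhibition above the mean of all tested compounds plus 3 SD, cutoff set per campaign, cut at about 36% in these data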
DNA FID counter-2 = intercalator displacement, NS3 helicase counter-screen. shares compounds with NS3 helicase inh. DNA fluorescent intercalator displacement, fluorescence. inhibition, % at 7.9 µM. actives 4% (n = 1,600). AID 1945;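 also: 0% = vehicle and 100% = reference compound; higher means more displacement of ethidium bromide from the DNA hairpin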
FID counter DR = counter-screen for HCV NS3 helicase inhibitors: DNA intercalator displacement dose response; fluorescent intercalator displacement from DNA, fluorescence; shares compounds with NS3 helicase inh; 120 tested, under 10 active; IC50, µM; call rule not given here
* hit, by the source's call. An excerpt weighted towards active compounds, which were near 3.6% of everything screened. Rule as the data show it, unless noted: active = inhibition above about 37%; inactive = the rest.

COc1ccc(S(=O)(=O)N(C)C[C@H]2Oc3ccc(NS(=O)(=O)c4cn(C)cn4)cc3CC(=O)N([C@@H](C)CO)C[C@@H]2C)cc1 was read as FGF22 binding 0.
C[C@H]1CN([C@@H](C)CO)C(=O)c2ccccc2-c2ccccc2CO[C@H]1CN(C)S(=O)(=O)c1ccccc1 was read as FGF22 binding 0.
Screening CCN(CC)c1ccc(NS(=O)(=O)c2ccc(-c3ccc(=O)[nH]n3)o2)c(C)c1 returned FGF22 binding 0, EBNA-1 inhibitor 3, NS3 helicase inh 17, ZTA DNA inh 1, DNA FID counter-1 -27 and GRIN3A LBD mod 4.
For CC(=O)c1sc2nc(-c3ccco3)ccc2c1N the results were FGF22 binding 0, EBNA-1 inhibitor -8, NS3 helicase inh 68*, ZTA DNA inh -18, DNA FID counter-1 -7, GRIN3A LBD mod -7, NS3 hel confirm 46* and DNA FID counter-2 15.
Screening Cc1c(NS(=O)(=O)c2cc(Br)cc3c2N(C(=O)C2CC2)CC3)c(=O)n(-c2ccccc2)n1C returned EBNA-1 inhibitor 14, NS3 helicase inh 7, ZTA DNA inh 8, DNA FID counter-1 -9 and GRIN3A LBD mod 0.
COc1ccc2c3c([nH]c2c1)[C@@H](CO)N(C(=O)c1ccccn1)CC31CN(C(=O)C2CCCC2)C1 was read as FGF22 binding -1.
For CC(C)c1ccc(C(CC(=O)c2ccc(Cl)cc2)C(=O)O)cc1 (configuration not stated) the results were EBNA-1 inhibitor 3, NS3 helicase inh 37*, ZTA DNA inh -4, DNA FID counter-1 -42, GRIN3A LBD mod 1, NS3 hel confirm 68* and DNA FID counter-2 -19.
Screening COc1ccc2c3c(n(C)c2c1)[C@H](CO)N(C(=O)c1cccc(F)c1)CC31CN(CC2CC2)C1 returned FGF22 binding 0.
Screening COc1ccccc1C(=O)CC(=O)C(=O)Nc1cccc([N+](=O)[O-])c1C returned FGF22 binding 0, EBNA-1 inhibitor -5, NS3 helicase inh 37*, ZTA DNA inh 4, DNA FID counter-1 -17, GRIN3A LBD mod -1, NS3 hel confirm -33 and DNA FID counter-2 -17.
CN(C)C(=O)C[C@H]1CC[C@H](NC(=O)C2CC2)[C@@H](CO)O1 was read as FGF22 binding 0.
For COc1ccc(-n2c(Cc3cccn3C)nnc2SCC(=O)NCc2ccccc2Cl)cc1 the results were FGF22 binding 0, EBNA-1 inhibitor 5, NS3 helicase inh 47*, ZTA DNA inh 3, DNA FID counter-1 -42, GRIN3A LBD mod -1, NS3 hel confirm -12 and DNA FID counter-2 -28.
`Cc1cc(N/N=C/c2ccc(N(C)C)cc2)c2ccccc2n1` gave FGF22 binding 0, EBNA-1 inhibitor -10, NS3 helicase inh -8, ZTA DNA inh -10, DNA FID counter-1 -14 and GRIN3A LBD mod -5.
O=C(O)c1ccc(NC(=S)NC(=O)c2cccc(COc3ccccc3)c2)cc1 was read as EBNA-1 inhibitor -4, NS3 helicase inh 36*, ZTA DNA inh -24, DNA FID counter-1 -32, GRIN3A LBD mod -8, NS3 hel confirm 70* and DNA FID counter-2 2.
Screening O=C(Nc1ccccc1N1CCCC1)c1cccc(-c2cc3ccccc3oc2=O)c1 returned EBNA-1 inhibitor -1, NS3 helicase inh 42*, ZTA DNA inh -3, DNA FID counter-1 -15, GRIN3A LBD mod -2, NS3 hel confirm -6 and DNA FID counter-2 -31.
Screening O=C(c1ccc2nc(-c3ccco3)c(-c3ccco3)nc2c1)N1CCN(c2ccccc2)CC1 returned EBNA-1 inhibitor -17, NS3 helicase inh 41*, ZTA DNA inh 5, DNA FID counter-1 -19, GRIN3A LBD mod -3, NS3 hel confirm 65*, DNA FID counter-2 -15 and FID counter DR >79.
Screening N#CC1=C(SCC(=O)c2ccccc2)NC2=C(C(=O)CCC2)C1c1ccco1 (configuration not stated) returned EBNA-1 inhibitor -10, NS3 helicase inh 38*, ZTA DNA inh -6, DNA FID counter-1 -9, GRIN3A LBD mod -2, NS3 hel confirm -10 and DNA FID counter-2 -1.
Screening Cc1ccc(C(=O)Nc2ccc3c(c2)OCO3)cc1 returned EBNA-1 inhibitor 4, NS3 helicase inh 38*, ZTA DNA inh -3, DNA FID counter-1 -5, GRIN3A LBD mod -39, NS3 hel confirm -18 and DNA FID counter-2 1.
Screening COc1ccc(S(=O)(=O)N(C)C[C@@H]2Oc3c(NC(=O)Nc4ccc5c(c4)OCO5)cccc3C(=O)N([C@H](C)CO)C[C@H]2C)cc1 returned FGF22 binding 0.
CCN1CCN(C(=O)/C=C/c2ccc(C(C)C)cc2)CC1 was read as FGF22 binding 0, EBNA-1 inhibitor -8, ZTA DNA inh -21 and GRIN3A LBD mod -3.
CC(C)C#Cc1cnc2c(c1)C(=O)N([C@@H](C)CO)C[C@H](C)[C@@H](CN(C)C(=O)CN1CCOCC1)O2 was read as FGF22 binding 0.
C[C@H](CO)N1C[C@H](C)[C@H](CN(C)C(=O)C2CCCCC2)Oc2ncc(-c3ccccc3)cc2C1=O was read as FGF22 binding 0.
For COCC(=O)Nc1ccc2c(c1)OC[C@H](C)N(Cc1ccccn1)C[C@@H](C)[C@H](OC)CN(C)C2=O the results were FGF22 binding 0.
COc1ccccc1NC(=O)c1nnn(CC(=O)Nc2cc(C)cc(C)c2)c1N was read as FGF22 binding 0, EBNA-1 inhibitor -7, NS3 helicase inh -1, ZTA DNA inh 1, DNA FID counter-1 -16 and GRIN3A LBD mod -3.
Nc1c(C(=O)Nc2ccccc2)sc2nc3c(c(-c4ccco4)c12)CCC3 was read as EBNA-1 inhibitor -5, NS3 helicase inh 41*, ZTA DNA inh -6, DNA FID counter-1 -10, GRIN3A LBD mod -1, NS3 hel confirm -10 and DNA FID counter-2 -16.
Screening Cn1c2ccccc2c(=O)c2ccc(-c3ccc4c(c3)OCO4)cc21 returned FGF22 binding 0, EBNA-1 inhibitor 11, NS3 helicase inh 43*, ZTA DNA inh 9, DNA FID counter-1 -20, GRIN3A LBD mod -1, NS3 hel confirm 7 and DNA FID counter-2 2.
